Laboratory results: ChEMBL document CHEMBL1132401, “Glycosylation of fluoroquinolones through direct and oxygenated polymethylene linkages as a sugar-mediated active transport system for antimicrobials” (1999)
≈ marks a conversion by molar mass, not a printed value.

Tests used:
[1] = system: Enterococcus faecalis; experiment: Minimum concentration required to prevent the growth of high level gentamicin and beta- lactamase resistant (HLGR, BLA+) Enterococcus faecalis strain A0089; assay type: functional; conditions: Enterococcus faecalis; read-out: MIC
Method in brief: (§1)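 Agar dilution susceptibility testing per NCCLS guidelines against resistant clinical isolates, with nonresistant ATCC stock strains run as controls. Plates were read at 19–24 h of incubation. MIC reported in µg/mL.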

[2] = system: Enterococcus faecalis; experiment: Minimum concentration required to prevent the growth of high level gentamicin and beta- lactamase resistant (HLGR, BLA+) Enterococcus faecalis strain A0090; assay type: functional; method in brief: as §1
[3] = system: Enterococcus faecalis; experiment: Minimum concentration required to prevent the growth of nonresistant stock strain Enterococcus faecalis 51299 from American Type Culture Collection (ATCC); assay type: functional; conditions: Enterococcus faecalis; read-out: MIC; method in brief: as §1
[4] = system: Enterococcus faecium; experiment: Minimum concentration required to prevent the growth of nonresistant stock strain Enterococcus faecium 19434 from American Type Culture Collection (ATCC); assay type: functional; conditions: Enterococcus faecium; read-out: MIC
Method in brief: (§2)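 Agar dilution susceptibility testing per NCCLS guidelines, covering clinical isolates (including resistant phenotypes) and nonresistant ATCC stock strains as controls. Plates read after 19–24 h of incubation. MIC reported in μg/mL.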

[5] = system: Enterococcus faecium; experiment: Minimum concentration required to prevent the growth of vancomycin resistant (VanB) Enterococcus faecium strain A0803; assay type: functional; conditions: Enterococcus faecium; read-out: MIC; method in brief: as §1
[6] = system: Enterococcus faecium; experiment: Minimum concentration required to prevent the growth of vancomycin resistant (VanB) Enterococcus faecium strain A1087; assay type: functional; conditions: Enterococcus faecium; read-out: MIC; method in brief: as §1
[7] = system: Enterococcus faecalis; experiment: Minimum concentration required to prevent the growth of vancomycin resistant (VanA) Enterococcus faecalis strain A0401; assay type: functional; conditions: Enterococcus faecalis; read-out: MIC; method in brief: as §1
[8] = system: Enterococcus faecalis; experiment: Minimum concentration required to prevent the growth of vancomycin resistant (VanA) Enterococcus faecalis strain A0402; assay type: functional; conditions: Enterococcus faecalis; read-out: MIC; method in brief: as §1
[9] = system: Enterococcus faecalis; experiment: Minimum concentration required to prevent the growth of nonresistant stock strain Enterococcus faecalis 29212 from American Type Culture Collection (ATCC); assay type: functional; method in brief: as §1
[10] = system: Escherichia coli; experiment: Minimum concentration required to prevent the growth of cipro resistant (Cipro-R) Escherichia coli strain A3228; assay type: functional; method in brief: as §2
[11] = system: Escherichia coli; experiment: Minimum concentration required to prevent the growth of cipro resistant (Cipro-R) Escherichia coli strain A3529; assay type: functional; method in brief: as §2
[12] = system: Escherichia coli; experiment: Minimum concentration required to prevent the growth of cipro resistant (Cipro-R) Escherichia coli strain AA; assay type: functional; method in brief: as §2
[13] = system: Escherichia coli; experiment: Minimum concentration required to prevent the growth of nonresistant stock Escherichia coli strain 25922 from American Type Culture Collection (ATCC); assay type: functional; conditions: ATCC25922; method in brief: as §2
[14] = system: Enterococcus faecalis; experiment: Minimum concentration required to prevent the growth of vancomycin resistant (VanB) Enterococcus faecalis strain A1079; assay type: functional; method in brief: as §1
[15] = system: Enterococcus faecalis; experiment: Minimum concentration required to prevent the growth of vancomycin resistant (VanB) Enterococcus faecalis strain A1081; assay type: functional; conditions: Enterococcus faecalis; read-out: MIC; method in brief: as §1
[16] = system: Klebsiella pneumoniae; experiment: Minimum concentration required to prevent the growth of cipro resistant (Cipro-I) Klebsiella pneumoniae strain AM; assay type: functional; method in brief: as §1
[17] = system: Listeria monocytogenes; experiment: Minimum concentration required to prevent the growth of Listeria monocytogenes strain A0182; assay type: functional; method in brief: as §2
[18] = system: Listeria monocytogenes; experiment: Minimum concentration required to prevent the growth of Listeria monocytogenes strain A0183; assay type: functional; method in brief: as §2
[19] = system: Pseudomonas aeruginosa; experiment: Minimum concentration required to prevent the growth of Pseudomonas aeruginosa strain 28215; assay type: functional; method in brief: as §2
[20] = system: Staphylococcus epidermidis; experiment: Minimum concentration required to prevent the growth of multiply resistant Staphylococcus epidermidis (MRSE) and cipro resistant (Cipro-R) coag.-neg. Staph. A0248; assay type: functional; method in brief: as §1
[21] = system: Staphylococcus epidermidis; experiment: Minimum concentration required to prevent the growth of multiply resistant Staphylococcus epidermidis (MRSE) coag.-neg. Staph. A0244; assay type: functional; method in brief: as §1
[22] = system: Staphylococcus epidermidis; experiment: Minimum concentration required to prevent the growth of multiply resistant Staphylococcus epidermidis (MRSE) coag.-neg. Staph. A0245; assay type: functional; method in brief: as §1
[23] = system: Staphylococcus aureus; experiment: Minimum concentration required to prevent the growth of multiply resistant (MRSA) Staphylococcus aureus strain A0170; assay type: functional; method in brief: as §1
[24] = system: Staphylococcus aureus; experiment: Minimum concentration required to prevent the growth of multiply resistant (MRSA) Staphylococcus aureus strain A0171; assay type: functional; method in brief: as §1
[25] = system: Staphylococcus aureus; experiment: Minimum concentration required to prevent the growth of multiply resistant (MRSA) and cipro resistant (Cipro-R) Staphylococcus aureus strain A2800; assay type: functional; method in brief: as §1
[26] = system: Staphylococcus aureus; experiment: Minimum concentration required to prevent the growth of multiply resistant (MRSA) and cipro resistant (Cipro-R) Staphylococcus aureus strain A2043; assay type: functional; method in brief: as §1
[27] = system: Pseudomonas aeruginosa; experiment: Minimum concentration required to prevent the growth of Pseudomonas aeruginosa strain 28245; assay type: functional; method in brief: as §2
[28] = system: Klebsiella oxytoca; experiment: Minimum concentration required to prevent the growth of cipro resistant (Cipro-R) Klebsiella oxytoca strain A3530
[29] = system: Staphylococcus aureus; experiment: Minimum concentration required to prevent the growth of nonresistant stock strain Staphylococcus aureus 29213 from American Type Culture Collection (ATCC)
[30] = system: Staphylococcus epidermidis; experiment: Minimum concentration required to prevent the growth of multiply resistant Staphylococcus epidermidis (MRSE) and cipro resistant (Cipro-R) coag.-neg. Staph. A0247
[31] = system: Staphylococcus epidermidis; experiment: Minimum concentration required to prevent the growth of multiply resistant Staphylococcus epidermidis (MRSE) and cipro resistant (Cipro-R) coag.-neg. Staph. A0247; assay type: functional; method in brief: as §1

Compound	MIC [1] [µg/mL]	MIC [2] [µg/mL]	MIC [3] [µg/mL]	MIC [4] [µg/mL]	MIC [7] [µg/mL]	MIC [8] [µg/mL]	MIC [9] [µg/mL]	MIC [10] [µg/mL]	MIC [11] [µg/mL]	MIC [12] [µg/mL]	MIC [13] [µg/mL]	MIC [14] [µg/mL]	MIC [15] [µg/mL]	MIC [16] [µg/mL]	MIC [17] [µg/mL]	MIC [18] [µg/mL]	MIC [19] [µg/mL]	MIC [20] [µg/mL]	MIC [21] [µg/mL]	MIC [22] [µg/mL]	other results
O=C(O)c1cn(C2CC2)c2cc(N3CCN(CCCO[C@@H]4O[C@@H](CO)[C@@H](O)[C@H](O)[C@@H]4O)CC3)c(F)cc2c1=O	8 (≈ 14.5 µM)	4 (≈ 7.25 µM)	8 (≈ 14.5 µM)	> 32	8 (≈ 14.5 µM)	8 (≈ 14.5 µM)	8 (≈ 14.5 µM)	> 32	> 32	> 32	0.12 (≈ 0.218 µM)	8 (≈ 14.5 µM)	4 (≈ 7.25 µM)	16 (≈ 29 µM)	8 (≈ 14.5 µM)	8 (≈ 14.5 µM)	4 (≈ 7.25 µM)	> 32	8 (≈ 14.5 µM)	4 (≈ 7.25 µM)	MIC [5]: 16 µg/mL (≈ 29 µM); MIC [6]: 32 µg/mL (≈ 58 µM); MIC [23]: 4 µg/mL (≈ 7.25 µM); MIC [24]: 4 µg/mL (≈ 7.25 µM); MIC [25]: > 32 µg/mL; MIC [26]: > 32 µg/mL; MIC [27]: 32 µg/mL (≈ 58 µM); MIC [28]: > 32 µg/mL; MIC [29]: 4 µg/mL (≈ 7.25 µM); MIC [30]: > 32 µg/mL
O=C(O)c1cn(C2CC2)c2cc(N3CCN(CCO[C@@H]4O[C@@H](CO)[C@@H](O)[C@H](O)[C@@H]4O)CC3)c(F)cc2c1=O	> 32	32 (≈ 59.5 µM)	16 (≈ 29.8 µM)	> 32	> 32	32 (≈ 59.5 µM)	32 (≈ 59.5 µM)	> 32	> 32	> 32	2 (≈ 3.72 µM)	32 (≈ 59.5 µM)	16 (≈ 29.8 µM)	> 32	> 32	> 32	32 (≈ 59.5 µM)	> 32	32 (≈ 59.5 µM)	16 (≈ 29.8 µM)	MIC [31]: > 32 µg/mL; MIC [23]: 4 µg/mL (≈ 7.44 µM); MIC [24]: 8 µg/mL (≈ 14.9 µM); MIC [25]: > 32 µg/mL; MIC [26]: > 32 µg/mL; MIC [27]: > 32 µg/mL; MIC [28]: > 32 µg/mL; MIC [29]: 16 µg/mL (≈ 29.8 µM)
O=C(O)c1cn(C2CC2)c2cc(N3CCN(CCCO[C@@H]4O[C@@H](CO)[C@H](O)[C@H](O)[C@@H]4O)CC3)c(F)cc2c1=O	32 (≈ 58 µM)	16 (≈ 29 µM)	16 (≈ 29 µM)	> 32	32 (≈ 58 µM)	32 (≈ 58 µM)	16 (≈ 29 µM)	> 32	> 32	> 32	0.25 (≈ 0.453 µM)	16 (≈ 29 µM)	16 (≈ 29 µM)	> 32	32 (≈ 58 µM)	32 (≈ 58 µM)	16 (≈ 29 µM)	> 32	32 (≈ 58 µM)	8 (≈ 14.5 µM)	MIC [31]: > 32 µg/mL; MIC [23]: 8 µg/mL (≈ 14.5 µM); MIC [24]: 16 µg/mL (≈ 29 µM); MIC [25]: > 32 µg/mL; MIC [26]: > 32 µg/mL; MIC [27]: > 32 µg/mL; MIC [28]: > 32 µg/mL; MIC [29]: 16 µg/mL (≈ 29 µM)
O=C(O)c1cn(C2CC2)c2cc(N3CCN(CCO[C@@H]4O[C@@H](CO)[C@H](O)[C@H](O)[C@@H]4O)CC3)c(F)cc2c1=O	> 32	32 (≈ 59.5 µM)	32 (≈ 59.5 µM)	> 32	> 32	32 (≈ 59.5 µM)	32 (≈ 59.5 µM)	> 32	> 32	> 32	1 (≈ 1.86 µM)	32 (≈ 59.5 µM)	16 (≈ 29.8 µM)	> 32	> 32	> 32	16 (≈ 29.8 µM)	> 32	32 (≈ 59.5 µM)	16 (≈ 29.8 µM)	MIC [31]: > 32 µg/mL; MIC [23]: 8 µg/mL (≈ 14.9 µM); MIC [24]: 8 µg/mL (≈ 14.9 µM); MIC [25]: > 32 µg/mL; MIC [26]: > 32 µg/mL; MIC [27]: > 32 µg/mL; MIC [28]: > 32 µg/mL; MIC [29]: 8 µg/mL (≈ 14.9 µM)
